IDE cell activ: IDE (human) activation, cell-based; P14735; HEK cells, FAbeta-B cleavage, fluorescence polarization; 0% vehicle, 100% cell-free pure enzyme wells; activation, % at 5.96 µM; 340,000 tested, 0.073% active;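 active means activation above the mean of all tested compounds plus 3 SD, set per screening campaign, cut at about 17% in these data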
IDE inh: inhibitors of human insulin-degrading enzyme in cells. P14735. AID 434962. inhibition, % at 5.59 µM. 320,000 tested, 0.41% active. HEK cells, FAbetaB cleavage, fluorescence polarization;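 active means percent inhibition above the average of all tested compounds plus 3 SD, set per screening campaign, cut at about 16% in these data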;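 further: IDE supplied by intact live HEK cells; FP after avidin binding of uncleaved biotin substrate so inhibition keeps polarization high; 0% = DMSO wells and 100% = 60 µM reference IDE inhibitor Ii1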
CSN inh: inhibitors of human CSN-mediated cullin deneddylation | Q92905 | Purified CSN, SCF-Nedd8-OG deneddylation, fluorescence polarization | inhibition, % at 12.5 µM | 360,000 tested, 0.38% active;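 active means pattern-corrected inhibition above about 35%, with an unprinted fluorescence ratio check between 0.5 and 1.5, limit read from the data, passing the limit was not always enough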;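 further: 0% = enzyme with substrate and 100% = substrate without enzyme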
Target sequence (Q92905 whole entry, looked up, one chain of several): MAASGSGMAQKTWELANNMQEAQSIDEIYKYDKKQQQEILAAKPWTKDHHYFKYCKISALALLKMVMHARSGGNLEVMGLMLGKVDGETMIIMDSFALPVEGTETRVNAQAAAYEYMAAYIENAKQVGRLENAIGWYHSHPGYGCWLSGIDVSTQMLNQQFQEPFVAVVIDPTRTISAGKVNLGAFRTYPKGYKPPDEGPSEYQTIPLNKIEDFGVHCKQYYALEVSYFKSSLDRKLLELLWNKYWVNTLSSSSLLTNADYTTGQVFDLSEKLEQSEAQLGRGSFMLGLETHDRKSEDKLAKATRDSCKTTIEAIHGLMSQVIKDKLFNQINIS
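Assay system: purified human Csn5 enzyme expressed in HEK293T cells; measure: % inhibition; also added: SCFSkp2-Nedd8OG substrate at 10 nM final; technique: fluorescence polarization; times: reaction 90 min, room temperature; medium: Tris buffer pH 7.5, NaCl, DTT, Tween-20, trehalose, ovalbumin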
Rpn11 inh: inhibitors of human proteasome Rpn11 | 360,000 tested, 0.59% active | inhibition, % at 20 µM | O00487 | human 26S proteasome, Ub4-pepOG fluorescence polarization; 20S core pre-blocked with epoxomicin;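 active means inhibition at 20 µM, scaled to each plate's controls, above about 33%, limit read from the data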
TPT1 inhibitor: blocks Candida albicans tRNA 2'-phosphotransferase | 300,000 tested, 0.81% active | recombinant caTPT1, FP RNA substrate dephosphorylation | inhibition, % at 5 µM;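 active means inhibition above the mean of all tested compounds plus 3 SD, set per screening campaign, cut at about 24% in these data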;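 further: plate controls were DMSO alone for no effect and ferristatin control at 100 nM for full effect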
HNF4A DNA FP: change in binding of human HNF4 alpha to DNA. 360,000 tested, 0.3% active. P41235. activity change, % at 10 µM. HNF4a-FITC DNA binding, fluorescence polarization, 1 h; in the data active means activity change above about 30%, passing the limit was not always enough
IDE inh confirm: cellular human IDE inhibition, confirmation; shares compounds with IDE inh; HEK cells, FAbetaB cleavage, fluorescence polarization; inhibition, % at 5.59 µM; 1,200 tested, 51% active; AID 435028;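 active means mean inhibition across triplicate wells above the cutoff set by the earlier primary insulin-degrading enzyme screen, cut at about 16% in these data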;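 further: 0% = DMSO wells and 100% = 60 µM reference IDE inhibitor Ii1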
HEK293 tox: counter-screen for IDE inhibitors: cytotoxicity in HEK cells; AID 449730; 1,200 tested, 28% active; inhibition, % at 5.59 µM; shares compounds with IDE inh; HEK293 cytotoxicity, ATP luminescence; in the data active means inhibition above about 22%;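 further: 0% = vehicle wells and 100% = reference cytotoxic drug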
Active calls of the source: *; · = no result given. Compounds with a hit are over-represented: about 1.7% of the library has one in this group of screens.

SMILES	IDE cell activ	IDE inh	CSN inh	Rpn11 inh	TPT1 inhibitor	HNF4A DNA FP	IDE inh confirm	HEK293 tox
O=C(CSc1ccsc1[N+](=O)[O-])N1CCN(c2ccc(Cl)cc2)CC1	-12	25*	1	-5	3	-7	5	16
CC(C)c1ccc(NC(=O)CSc2nnc(-c3ccccn3)n2C)cc1	-18	19*	-1	9	1	0	11	4
CC(C)CCNc1ncnc2c1cnn2Cc1ccccc1Cl	-14	21*	-2	-10	-2	0	9	19
CC(=O)NC(c1cccs1)c1cc(Cl)c2ccccc2c1O (stereo not given)	4	19*	-2	0	·	-1	8	9
CSc1ncccc1C(=O)OCC(=O)NC1CCCc2ccccc21 (stereo not given)	-16	19*	-5	-4	·	-3	0	15
COc1ccc2nc(Nc3sc4c(c3C(N)=O)CCCC4)sc2c1	-13	20*	3	27	21	21	2	8
Cc1ccc(-c2csc(NC(=O)c3cccc(S(=O)(=O)N4CCN(C)CC4)c3)n2)cc1	9	-2	1	1	-1	-1	·	·
COC(=O)c1sc(N)c(C(=O)OC)c1CSc1nnc(-c2ccccc2Cl)n1C	-4	16*	-5	-4	0	3	5	10
CC(=O)c1ccc(N2CCN(C(=O)/C=C/c3ccc(S(=O)(=O)NCc4ccco4)cc3)CC2)cc1	-14	21*	2	8	1	-3	0	49*
COc1ccc(NS(=O)(=O)c2cc([N+](=O)[O-])ccc2NN=Cc2ccccc2OCC(=O)O)cc1	0	2	0	12	·	2	·	·
CC(C)(C)c1ccc(CC(=O)N2CCC2(C)C(=O)NS(=O)(=O)c2ccc(Cl)cc2)cc1 (stereo not given)	·	·	-3	-3	·	8	·	·
COc1ccc(NC(=O)c2cc(C3CCCCN3S(=O)(=O)c3cn(C)cn3)on2)c(C)c1 (stereo not given)	·	·	0	0	·	3	·	·
Clc1ccc(C[n+]2csc3ccccc32)cc1	-24	20*	-4	1	1	-2	10	12
Clc1ccc2[nH]c3c(N4CCC5(CC4)OCCO5)ncnc3c2c1	·	22*	·	·	-4	·	10	60*
CCOc1ccc(NC(=S)NC(=O)/C=C/c2ccco2)cc1	4	-1	4	2	0	0	·	·
CC1(C(=O)NCc2ccccc2)CSCC(=O)N1CC(F)(F)F (stereo not given)	·	·	0	·	·	2	·	·
COC(=O)CCCn1cc(CN2CC(N3CCN(Cc4ccccc4F)CC3)CS2(=O)=O)nn1 (stereo not given)	·	·	-5	·	·	0	·	·
C[C@@H]1CN([C@H](C)CO)C(=O)CCCn2cc(nn2)CO[C@H]1CN(C)S(=O)(=O)c1ccc(C#N)cc1	·	·	7	-4	·	4	·	·
O=C(CCCOc1ccc(Cl)cc1Cl)NCc1ccncc1	-22	24*	5	9	-3	1	5	13
O=c1c2cc(F)ccc2sn1-c1ccccc1	-25	60*	0	1	·	3	33*	83*
COC(=O)[C@]1(C)N[C@H](CN(C)S(=O)(=O)c2ccc(OC(F)(F)F)cc2)[C@@H]2C(=O)N(C)C(=O)[C@@H]21	1	-2	4	-7	·	0	·	·
O=C(O)c1cccc(-n2sc3ccccc3c2=O)c1	-23	93*	-4	-5	·	4	97*	8
Cc1cc(C(=O)O)ccc1-n1c(C)cc(/C=C(/C#N)C(=O)Nc2ccccc2)c1C	·	1	-7	-5	-3	0	·	·
CN1CCN(C2=C(Cl)C(=O)C(c3cnc(N4CCCCC4)s3)=C(Cl)C2=O)CC1	3	23*	11	11	0	-1	-3	119*
CCC(=O)NC(c1cccs1)c1cc(Cl)c2ccccc2c1O (stereo not given)	1	17*	0	-10	·	2	8	10
C[C@H](NC(=O)c1[nH]cnc1C(=O)Nc1ccccc1F)c1ccccc1	·	·	0	8	·	-5	·	·
COc1ccccc1-c1ccc(/C=C2/C=C(C)OC2=O)o1	-5	1	12	31	13	8	·	·

High-throughput results: PubChem, several laboratories
